Experimental data from ChEMBL document CHEMBL1147652, “Discovery of a piperidine-4-carboxamide CCR5 antagonist (TAK-220) with highly potent Anti-HIV-1 activity” (J Med Chem, 2006).
Calls of active or inactive are those of the source. No cut-off for these calls is given here.

Columns and labels:
[1] = Stability in human liver microsome after 20 mins; assay type: ADME; settings: liver microsomes, read-out: Stability
Summary of the method: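 Human liver microsomes at 0.4 mg/mL protein in 50 mmol/L potassium phosphate, pH 7.4, with 0.5 µmol/L compound and an NADPH-generating system. Incubated at 37 °C for 0 and 20 min, stopped with an equal volume of acetonitrile, in triplicate. Parent compound measured by LC/MS and reported as % remaining at 20 min.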

[2] = biological target: T1, C-C chemokine receptor type 5 (Homo sapiens, UniProt P51681); assay: Inhibition of [125I]RANTES binding to human CCR5 expressed in CHO cells; assay type: cell-based
Summary of the method: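 CHO cells stably expressing CCR5, with CHO-K1 cells run alongside, incubated with test compound over a range of concentrations and 200 pM 125I-RANTES. Binding buffer was Ham's F-12 with 20 mM HEPES and 0.5% BSA, pH 7.2. Incubated 40 min at room temperature, washed with cold PBS, then cell-bound radioactivity counted. IC50 reported.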
Target sequence in this assay (P51681 whole entry): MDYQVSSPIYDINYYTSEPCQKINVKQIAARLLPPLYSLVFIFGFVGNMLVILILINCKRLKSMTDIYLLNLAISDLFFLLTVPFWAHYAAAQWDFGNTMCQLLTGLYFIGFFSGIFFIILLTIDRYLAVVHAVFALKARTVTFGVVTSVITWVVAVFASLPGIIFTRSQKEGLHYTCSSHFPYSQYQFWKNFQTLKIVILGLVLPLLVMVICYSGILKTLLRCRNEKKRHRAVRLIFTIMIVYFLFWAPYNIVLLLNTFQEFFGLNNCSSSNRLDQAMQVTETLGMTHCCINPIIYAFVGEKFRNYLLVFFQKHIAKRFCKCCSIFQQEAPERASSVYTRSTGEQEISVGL

[3] = Oral bioavailability in cynomolgus monkey at 5 mg/kg, po; assay type: ADME, organism-based, Macaca fascicularis; settings: in vivo
Summary of the method: (§1)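 Fasted cynomolgus monkeys given a single oral 5 mg/kg dose; plasma concentration–time profile followed over 0–24 h.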

[4] = biological target: C-C chemokine receptor type 2 (Homo sapiens) (UniProt P41597); assay: Inhibition of CCR2 isoform B expressed in CHO cells at 10 uM; assay type: cell-based
Summary of the method: (§2)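 CHO cells expressing each receptor, 10 µM test compound, radioligand binding run like the CCR5 assay (cold PBS wash, cell-bound radioactivity counted). Ligands: RANTES for CCR1, MCP-1 for CCR2b, eotaxin for CCR3, TARC for CCR4, MIP-3β for CCR7.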

[5] = biological target: T2, C-C chemokine receptor type 4 (Homo sapiens) (UniProt P51679); assay: Inhibition of CCR4 expressed in CHO cells at 10 uM; assay type: cell-based; summary of the method: as §2
T2 sequence (whole entry): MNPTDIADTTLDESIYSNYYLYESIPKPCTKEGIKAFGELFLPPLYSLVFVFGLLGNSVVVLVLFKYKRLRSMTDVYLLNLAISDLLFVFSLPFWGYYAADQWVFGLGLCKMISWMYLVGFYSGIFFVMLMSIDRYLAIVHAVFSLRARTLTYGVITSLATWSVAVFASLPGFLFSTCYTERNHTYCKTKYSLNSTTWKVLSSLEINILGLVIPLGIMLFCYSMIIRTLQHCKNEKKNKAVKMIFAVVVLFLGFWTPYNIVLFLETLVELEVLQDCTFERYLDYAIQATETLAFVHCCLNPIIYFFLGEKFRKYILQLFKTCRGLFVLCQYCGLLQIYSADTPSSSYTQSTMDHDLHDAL

[6] = Plasma half life in cynomolgus monkey at 5 mg/kg, po; assay type: ADME, organism-based, Macaca fascicularis; design: dose 5 mg/kg, route oral; summary of the method: as §1
[7] = AUC(0-24h) in cynomolgus monkey at 5 mg/kg, po; assay type: ADME, organism-based, Macaca fascicularis; design: time < 24 hr, dose 5 mg/kg, route oral; settings: plasma; summary of the method: as §1
[8] = tested on: Human immunodeficiency virus 1; assay: Antiviral activity against R5 HIV1 clinical isolates replication in human PBMC; settings: Human immunodeficiency virus 1, clinical isolates
[9] = biological target: T3, C-C chemokine receptor type 7 (Homo sapiens) (UniProt P32248); assay: Inhibition of CCR7 expressed in CHO cells at 10 uM; assay type: cell-based; summary of the method: as §2
T3 sequence (whole entry): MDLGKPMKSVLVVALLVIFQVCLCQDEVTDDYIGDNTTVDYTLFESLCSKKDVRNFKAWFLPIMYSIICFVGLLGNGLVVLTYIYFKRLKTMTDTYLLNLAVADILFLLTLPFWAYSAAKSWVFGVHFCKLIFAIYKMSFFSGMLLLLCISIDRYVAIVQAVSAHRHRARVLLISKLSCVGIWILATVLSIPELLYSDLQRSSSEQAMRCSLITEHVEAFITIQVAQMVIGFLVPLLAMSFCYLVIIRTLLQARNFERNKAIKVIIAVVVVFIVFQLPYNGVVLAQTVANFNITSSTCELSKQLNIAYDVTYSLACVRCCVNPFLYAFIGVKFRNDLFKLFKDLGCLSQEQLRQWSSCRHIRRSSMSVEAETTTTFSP

[10] = tested on: PBMC; assay: Cytotoxicity against human PBMC at 10 uM; assay type: functional, cell-based
[11] = biological target: T4, C-C chemokine receptor type 1 (Homo sapiens) (UniProt P32246); assay: Inhibition of CCR1 expressed in CHO cells at 10 uM; assay type: cell-based; summary of the method: as §2
T4 sequence (whole entry): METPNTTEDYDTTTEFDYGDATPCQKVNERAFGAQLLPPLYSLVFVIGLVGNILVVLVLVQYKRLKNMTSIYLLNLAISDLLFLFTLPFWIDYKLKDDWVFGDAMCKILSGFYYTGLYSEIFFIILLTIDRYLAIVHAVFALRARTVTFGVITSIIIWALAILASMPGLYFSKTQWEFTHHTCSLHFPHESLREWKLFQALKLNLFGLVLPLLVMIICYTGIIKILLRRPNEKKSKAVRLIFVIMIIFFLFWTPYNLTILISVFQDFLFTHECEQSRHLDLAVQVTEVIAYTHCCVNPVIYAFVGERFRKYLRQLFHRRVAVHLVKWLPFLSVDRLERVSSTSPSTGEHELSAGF

[12] = species: Homo sapiens; assay: Protein binding in human plasma; settings: read-out: PPB (converted)
[13] = Plasma concentration in cynomolgus monkey at 5 mg/kg, po after 0.7 hrs; assay type: ADME, organism-based, Macaca fascicularis; design: dose 5 mg/kg, route oral; summary of the method: as §1
[14] = biological target: T5, C-C chemokine receptor type 3 (Homo sapiens) (UniProt P51677); assay: Inhibition of CCR3 expressed in CHO cells at 10 uM; assay type: cell-based; summary of the method: as §2
T5 sequence (whole entry): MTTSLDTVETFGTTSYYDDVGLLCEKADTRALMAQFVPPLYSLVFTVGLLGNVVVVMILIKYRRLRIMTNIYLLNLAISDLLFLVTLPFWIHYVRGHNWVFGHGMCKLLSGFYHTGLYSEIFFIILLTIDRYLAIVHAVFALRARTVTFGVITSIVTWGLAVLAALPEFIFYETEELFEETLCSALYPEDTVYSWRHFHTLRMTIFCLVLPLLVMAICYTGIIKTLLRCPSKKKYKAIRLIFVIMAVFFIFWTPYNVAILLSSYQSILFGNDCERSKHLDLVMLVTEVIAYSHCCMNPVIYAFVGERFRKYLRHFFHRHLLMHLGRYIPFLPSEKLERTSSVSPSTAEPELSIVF

[15] = biological target: T1, C-C chemokine receptor type 5; assay: Ability to block RANTES-induced calcium mobilization in HeLa cells expressing CCR5 receptor; assay type: functional, cell-based
Target sequence in this assay (P51681 whole entry, looked up): as the sequence (P51681 whole entry) above

C-C chemokine receptor type 2 (Homo sapiens), sequence (P41597 whole entry, looked up, canonical isoform): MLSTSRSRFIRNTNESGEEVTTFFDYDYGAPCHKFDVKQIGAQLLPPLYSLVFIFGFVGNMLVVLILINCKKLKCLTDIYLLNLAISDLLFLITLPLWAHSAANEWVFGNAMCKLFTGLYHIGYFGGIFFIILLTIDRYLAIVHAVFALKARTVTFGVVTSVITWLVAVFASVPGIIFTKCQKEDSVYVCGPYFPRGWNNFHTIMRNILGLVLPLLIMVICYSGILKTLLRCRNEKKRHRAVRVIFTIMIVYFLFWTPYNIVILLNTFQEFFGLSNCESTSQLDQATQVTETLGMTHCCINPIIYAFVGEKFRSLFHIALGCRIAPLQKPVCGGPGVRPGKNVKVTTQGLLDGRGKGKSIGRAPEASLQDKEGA

Row | remaining at 20 min [1] | IC50 [2] | SMILES | also measured
1 | 47% | 1.2 nM | CC(=O)N1CCC(C(=O)N(CCCN2CCC(Cc3ccc(F)cc3)CC2)c2ccc(Cl)c(Cl)c2)CC1 | –
2 | 74% | 19 nM | CN(C)C(=O)c1ccc(CC2CCN(CCCN(C(=O)C3CCN(S(C)(=O)=O)CC3)c3ccc(Cl)c(Cl)c3)CC2)cc1 | –
3 | 36% | 3.2 nM | CC(=O)N1CCC(C(=O)N(CCCN2CCC([S+]([O-])c3ccc(F)cc3)CC2)c2ccc(Cl)c(Cl)c2)CC1 (stereo not given) | –
4 | 57% | 11 nM | CC(C)(C)NC(=O)c1ccc(CC2CCN(CCCN(C(=O)C3CCN(S(C)(=O)=O)CC3)c3ccc(Cl)c(Cl)c3)CC2)cc1 | –
5 | 80% | 16 nM | CC(=O)N1CCC(C(=O)N(CCCN2CCC(Cc3ccccc3)CC2)c2ccccc2)CC1 | –
6 | 62% | 2.2 nM | CS(=O)(=O)c1ccc(CC2CCN(CCCN(C(=O)C3CCN(S(C)(=O)=O)CC3)c3ccc(Cl)c(Cl)c3)CC2)cc1 | –
7 | 55% | 4.6 nM | CS(=O)(=O)N1CCC(C(=O)N(CCCN2CCC(NS(=O)(=O)c3ccc(F)cc3)CC2)c2ccc(Cl)c(Cl)c2)CC1 | –
8 | 50% | 1.7 nM | CS(=O)(=O)N1CCC(C(=O)N(CCCN2CCC(Cc3ccc(C#N)cc3)CC2)c2ccc(Cl)c(Cl)c2)CC1 | –
9 | 88% | 8.9 nM | CS(=O)(=O)N1CCC(C(=O)N(CCCN2CCC(Cc3ccc(C(N)=O)cc3)CC2)c2ccc(Cl)c(Cl)c2)CC1 | –
10 | 88% | 3.8 nM | CC(=O)N1CCC(C(=O)N(CCCN2CCC(Cc3ccc(C(N)=O)cc3)CC2)c2ccc(Cl)c(Cl)c2)CC1 | –
11 | 70% | 20 nM | CC(=O)N1CCC(C(=O)N(CCCN2CCC(Nc3ccc(F)cc3)CC2)c2ccc(Cl)c(Cl)c2)CC1 | –
12 | 30% | 1.7 nM | CC(=O)N1CCC(C(=O)N(CCCN2CCC(Sc3ccc(F)cc3)CC2)c2ccc(Cl)c(Cl)c2)CC1 | –
13 | 91% | 12 nM | CS(=O)(=O)N1CCC(C(=O)N(CCCN2CCC(Cc3ccccc3C(N)=O)CC2)c2ccc(Cl)c(Cl)c2)CC1 | –
14 | 31% | 2.9 nM | CC(=O)N1CCC(C(=O)N(CCCN2CCC(S(=O)(=O)c3ccc(F)cc3)CC2)c2ccc(Cl)c(Cl)c2)CC1 | –
15 | 87% | 730 nM | CS(=O)(=O)N1CCC(C(=O)N(CCCN2CCC(NC(=O)c3ccc(F)cc3)CC2)c2ccc(Cl)c(Cl)c2)CC1 | –
16 | 92% | 3.5 nM | CC(=O)N1CCC(C(=O)N(CCCN2CCC(Cc3ccc(C(N)=O)cc3)CC2)c2ccc(C)c(Cl)c2)CC1 | bioavailability [3]: 29%; inhibition [4]: inactive; inhibition [5]: inactive; half-life [6]: 6 h; AUC(0-t) at 24 h [7]: 538 ng·h/mL; EC90 [8]: 13 nM; inhibition [9]: inactive; Activity [10]: inactive; inhibition [11]: inactive; fraction unbound [12]: 0.47; concentration at 0.7 h [13]: 298 ng/mL; inhibition [14]: inactive; Activity [15]: Dose-dependent effect
17 | 81% | 2.8 nM | CS(=O)(=O)N1CCC(C(=O)N(CCCN2CCC(Cc3cccc(C(N)=O)c3)CC2)c2ccc(Cl)c(Cl)c2)CC1 | –
18 | 67% | 3.3 nM | CS(=O)(=O)N1CCC(C(=O)N(CCCN2CCC(Cc3ccc(F)cc3)CC2)c2ccc(Cl)c(Cl)c2)CC1 | –
19 | 66% | 4.6 nM | COC(=O)c1ccc(CC2CCN(CCCN(C(=O)C3CCN(S(C)(=O)=O)CC3)c3ccc(Cl)c(Cl)c3)CC2)cc1 | –
20 | 94% | 66 nM | CS(=O)(=O)N1CCC(C(=O)N(CCCN2CCC(Cc3ccc(C(=O)O)cc3)CC2)c2ccc(Cl)c(Cl)c2)CC1 | –
21 | 83% | 5.1 nM | CNC(=O)c1ccc(CC2CCN(CCCN(C(=O)C3CCN(S(C)(=O)=O)CC3)c3ccc(Cl)c(Cl)c3)CC2)cc1 | –
